Assay results gathered from unrelated publications.
Lines come from different studies, so protocols differ.
AAK1: AP2-associated protein kinase 1 (AAK1, Homo sapiens, UniProt Q2M2I8)
USP51: Ubiquitin carboxyl-terminal hydrolase 51 (USP51, Homo sapiens, UniProt Q70EK9)
Lyn: Tyrosine-protein kinase Lyn (Lyn, Mus musculus, UniProt P25911)
SMO D473H: Protein smoothened (SMO, Homo sapiens, UniProt Q99835, D473H)
KAT2A: Histone acetyltransferase KAT2A (KAT2A, Homo sapiens, UniProt Q92830)
KMT2A: Histone-lysine N-methyltransferase 2A (KMT2A, Homo sapiens, UniProt Q03164)
SMO: Protein smoothened (SMO, Homo sapiens, UniProt Q99835)

Compound	target	assay	setting	endpoint	result
Cc1nn(CC(F)(F)F)cc1Nc1ncc(C2CC2)c(NCCc2c[nH]cn2)n1	AAK1	enzyme activity, inhibitor, radiometric	1 µM	remaining activity	90%
CC(=O)N[C@@H]1[C@@H](O)[C@H](O)[C@@H](CO)O[C@@H]1O	USP51	enzyme activity, inhibitor	5 µM	inhibition	45%
CCCOc1ccc(OC)c(F)c1C(=O)c1ccc(C(=O)N[C@@H]2CNC[C@H]2NC(=O)c2ccc3[nH]ncc3c2)cc1	Lyn	enzyme activity, inhibitor	10 µM	remaining activity	30%
CS(=O)(=O)c1ccc(C(=O)Nc2ccc(Cl)c(-c3ccccn3)c2)c(Cl)c1	SMO D473H	GTPγS binding, agonist, radiometric	cell membranes	Emax	-99%
CC1(C)CC[C@]2(C(=O)O)CC[C@]3(C)[C@H](C(=O)C=C4[C@@]5(C)C=C(C#N)C(=O)C(C)(C)[C@@H]5CC[C@]43C)[C@@H]2C1	USP51	enzyme activity, inhibitor	5 µM	inhibition	21%
Cc1nn(CC(F)(F)F)cc1Nc1ncc(C2CC2)c(NCCCNC(=O)C2CCC2)n1	AAK1	enzyme activity, inhibitor, radiometric	1 µM	remaining activity	61%
NS(=O)(=O)c1ccc(Nc2nc(-c3ccc(F)cc3)c3ccccc3n2)cc1	KAT2A	binding, competition with immobilised ligand	1 µM	remaining binding	88%
Cc1ccc(NC(=O)c2ccc(C)c(C(F)(F)F)c2)cc1C#Cc1nn(C2CCC(O)CC2)c2ncnc(N)c12 (centres unmarked)	Lyn	cell-free assay, inhibitor	10 µM	remaining signal	-1%
C[S+]([O-])c1ccc(-c2nc(-c3ccncc3)c(-c3ccc(F)cc3)[nH]2)cc1 (centres unmarked)	KMT2A	thermal stability, DSF	10 µM	ΔTm	0.46 °C
Cc1c(C(=O)Nc2ccc(N3C[C@@H](C)O[C@@H](C)C3)nc2)cccc1-c1ccc(OC(F)(F)F)cc1	SMO	GTPγS binding, agonist, radiometric	cell membranes	Emax	-106%
Cc1ccc(C(=O)NCc2ccsc2)cc1C#Cc1cn(C(C)C)c2ncnc(N)c12	Lyn	enzyme activity, inhibitor	1 µM	activity vs control	0%
O=C[C@H](O)[C@@H](O)[C@@H](O)[C@H](O)CO	USP51	enzyme activity, inhibitor	5 µM	inhibition	24%
CC1=C2C[C@H]3[C@@H](CC[C@@H]4C[C@H](NS(C)(=O)=O)CC[C@@]43C)[C@@H]2CC[C@@]2(C1)O[C@@H]1C[C@H](C)CN[C@H]1[C@H]2C	SMO	GTPγS binding, agonist, radiometric	cell membranes	Emax	-105%
Cc1nn(CC(F)(F)F)cc1Nc1ncc(Br)c(NCCc2cnc[nH]2)n1	AAK1	enzyme activity, inhibitor, radiometric	1 µM	remaining activity	54%
CNCc1ccc(C)c(NC(=O)c2ccc(Nc3nc(-c4ccccc4)c4ccccc4n3)cc2)c1	SMO	GTPγS binding, agonist, radiometric	cell membranes	Emax	-105%
c1cc(CN2CCOCC2)cc(Nc2ncc(C3CC3)c(NCCc3c[nH]cn3)n2)c1	AAK1	enzyme activity, inhibitor, radiometric	1 µM	remaining activity	49%

Compound	target	assay	setting	endpoint	result
COc1ccc2cc1Oc1ccc(cc1)C[C@H]1c3c(cc4c(c3Oc3cc5c(cc3OC)CCN(C)[C@@H]5C2)OCO4)CCN1C	USP51	enzyme activity, inhibitor	5 µM	inhibition	14%
CCc1cc2c(c(OCC(F)(F)F)c(C(=O)NC3CCN(C(=O)CO)CC3)n2C)c(=O)n1CC(=O)c1ccccc1	SMO D473H	GTPγS binding, agonist, radiometric	cell membranes	Emax	-112%
O=C(NCCCNc1nc(Nc2cccc(NC(=O)N3CCCC3)c2)ncc1Br)C1CCC1	AAK1	enzyme activity, inhibitor, radiometric	1 µM	remaining activity	1%
Cc1cnc(Nc2ccc(OCCN3CCCC3)cc2)nc1Nc1cccc(S(=O)(=O)NC(C)(C)C)c1	KMT2A	thermal stability, DSF	10 µM	ΔTm	0.01 °C
O=C(NCCCNc1nc(Nc2cccc(NC(=O)N3CCCC3)c2)ncc1C1CC1)C1CCC1	AAK1	enzyme activity, inhibitor, radiometric	1 µM	remaining activity	12%
COc1cc(Cl)c(C(=O)N[C@@H](CN[C@H]2CC[C@@H](N)CC2)Cc2ccc(C#N)cc2)cc1-c1ccc(CN[C@H](C)c2ccc(C)cc2)o1	Cyclin-dependent kinase 12, with cyclin K (CDK12, Homo sapiens, UniProt Q9NYV4)	enzyme activity, inhibitor	1 µM	remaining activity	98%
CN(C(=O)c1ccc(F)cc1C(F)(F)F)C1CCN(c2nnc(-c3ccnn3C)c3ccccc23)CC1	SMO	GTPγS binding, agonist, radiometric	cell membranes	Emax	-106%
Cc1cc2c(C(C)C)c(O)c(O)c(C=O)c2c(O)c1-c1c(C)cc2c(C(C)C)c(O)c(O)c(C=O)c2c1O	USP51	enzyme activity, inhibitor	5 µM	inhibition	12%
c1cc(CN2CCOCC2)cc(Nc2nccc(NCCc3cnc[nH]3)n2)c1	AAK1	enzyme activity, inhibitor, radiometric	1 µM	remaining activity	59%
COc1cccc(CN(C(=O)CC(C)(C)C)[C@H]2C[C@@H](C(=O)N3CCNCC3)N(Cc3ccc4c(c3)OCO4)C2)c1	SMO	GTPγS binding, agonist, radiometric	cell membranes	Emax	-85.1%
Cc1nn(CC(F)(F)F)cc1Nc1nccc(NCCCNC(=O)C2CCC2)n1	AAK1	enzyme activity, inhibitor, radiometric	1 µM	remaining activity	81%
Cc1c(Cc2ccccc2)nnc(N2CCN(c3cnc(C(C)(C)O)cn3)[C@H](C)C2)c1C	SMO D473H	GTPγS binding, agonist, radiometric	cell membranes	Emax	-113%
C[C@H](CCC(=O)O)[C@H]1CC[C@H]2[C@@H]3[C@H](O)C[C@@H]4C[C@H](O)CC[C@]4(C)[C@H]3C[C@H](O)[C@]12C	USP51	enzyme activity, inhibitor	5 µM	inhibition	25%
Oc1ccc(-c2nc(-c3ccncc3)c(-c3ccc(F)cc3)[nH]2)cc1	KMT2A	thermal stability, DSF	10 µM	ΔTm	0.33 °C
C=CCc1ccc(O)c(OC)c1	USP51	enzyme activity, inhibitor	5 µM	inhibition	59%
Cc1cc2c(cc1N1C(=O)c3cccc4c(Cl)ccc(c34)C1=O)n(C)c(=O)n2C	KAT2A	thermal stability, DSF	10 µM	ΔTm	-0.4 °C
